One test relates to Leishmania donovani. Kind of test: Antileishmanial activity against Leishmania donovani axenic amastigotes after 3 days by tetrazolium dye based spectrophotometric analysis at pH 5.5. The settings on record: 72 h. The class given is functional, organism-based. In outline:
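Ld1s axenic amastigote-like L. donovani grown in potassium-based medium, pH 5.5, 37 °C; exposed to compounds for three days; tetrazolium dye added and read spectrophotometrically. IC50 (μM) averaged with standard errors, n ≥ 3.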

A further test concerns Leishmania amazonensis. Kind of test: Antileishmanial activity against beta-lactamase transfected Leishmania amazonensis promastigotes infected in macrophages after 72 hrs by spectrophotometric analysis. The class given is functional, organism-based. In outline: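 Macrophages plated and adhered overnight; infected with β-lactamase-transfected L. amazonensis promastigotes (MOI 5:1) overnight; compounds added for 72 hours at 34 °C; nitrocefin in lysis buffer added for 3 to 5 hours further; absorbance read at 490 nm. IC50 (μM) averaged with standard errors, n ≥ 3.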

A value given as a limit tells only on which side of the number the result lay.

As for `N/C(=N\c1ccc(-c2ccc(-c3ccc(/N=C(\N)c4ccccn4)cc3OC3CCNCC3)o2)c(OC2CCNCC2)c1)c1ccccn1`, the results for the IC50 in the test with Leishmania donovani and in the test on Leishmania amazonensis were 59000 nM and greater than 10000 nM, respectively.

For the compound `Cc1cccc(C(=N)Nc2ccc(-c3ccc(-c4ccc(NC(=N)c5cccc(C)n5)cc4C)o3)c(C)c2)n1`, the IC50 with Leishmania donovani is greater than 50000 nM; in the test with Leishmania amazonensis it was 3100 nM.

With `N=C(Nc1ccc(-c2ccc(-c3ccc(NC(=N)c4ccccn4)cc3F)o2)c(F)c1)c1ccccn1`, the IC50 turned out to be 4200 nM in the test with Leishmania donovani and 1400 nM with Leishmania amazonensis.

In the case of `CC(C)Oc1cc(NC(=N)c2ccn(C)n2)ccc1-c1ccc(-c2ccc(NC(=N)c3ccn(C)n3)cc2OC(C)C)o1`, the results for the IC50 in the test with Leishmania donovani and in the test with Leishmania amazonensis were 5800 nM and 740 nM, respectively.

As to `CC(C)Oc1cc(NC(=N)c2ncc[nH]2)ccc1-c1ccc(-c2ccc(NC(=N)c3ncc[nH]3)cc2OC(C)C)o1`, the IC50 was found to be 1000 nM in the test with Leishmania donovani and 370 nM in the test with Leishmania amazonensis.

In the case of `CC(C)Oc1cc(NC(=N)c2ccc(Cl)cn2)ccc1-c1ccc(-c2ccc(NC(=N)c3ccc(Cl)cn3)cc2OC(C)C)o1`, the IC50 with Leishmania donovani is 5600 nM; with Leishmania amazonensis, greater than 10000 nM.

Consider `N=C(Nc1ccc(-c2ccc(-c3ccc(NC(=N)c4c[nH]cn4)cc3OC3CCCC3)o2)c(OC2CCCC2)c1)c1c[nH]cn1`, for which the concentration for half-maximal inhibition (IC50) in the test with Leishmania donovani was 14000 nM; with Leishmania amazonensis it was greater than 10000 nM.

As to `COC(=O)[C@H](N)CCOc1cc(NC(=N)c2ccccn2)ccc1-c1ccc(-c2ccc(NC(=N)c3ccccn3)cc2OCC[C@H](N)C(=O)OC)s1`, the IC50 in the test with Leishmania donovani is greater than 100000 nM; in the test with Leishmania amazonensis, 5500 nM.

`N=C(Nc1ccc(-c2ccc(-c3ccc(NC(=N)c4ccccn4)cc3O)o2)c(O)c1)c1ccccn1`: the results for the IC50 in the test with Leishmania donovani and in the test on Leishmania amazonensis were 1500 nM and 960 nM, respectively.

Take `N=C(Nc1ccc(-c2ccc(-c3ccc(NC(=N)c4ccccn4)cc3OCc3ccccc3)o2)c(OCc2ccccc2)c1)c1ccccn1`: the IC50 with Leishmania donovani amounted to 4500 nM; with Leishmania amazonensis it was 510 nM.

As to `N=C(Nc1ccc(-c2ccc(-c3ccc(NC(=N)c4ccccn4)cc3Br)o2)c(Br)c1)c1ccccn1`, the IC50 worked out at 1200 nM in the test with Leishmania donovani and 620 nM in the test on Leishmania amazonensis.

As for `Cc1c(-c2ccc(NC(=N)c3ccccn3)cc2)oc(-c2ccc(NC(=N)c3ccccn3)cc2)c1C`, the IC50 came to 370 nM in the test on Leishmania donovani and 110 nM in the test on Leishmania amazonensis.

In the case of `CC(C)Oc1cc(NC(=N)c2ncccn2)ccc1-c1ccc(-c2ccc(NC(=N)c3ncccn3)cc2OC(C)C)o1`, the values for the IC50 in the test on Leishmania donovani and in the test on Leishmania amazonensis were 550 nM and 700 nM, respectively.

Take `CC(C)Oc1cc(NC(=N)c2cn(C)cn2)ccc1-c1ccc(-c2ccc(NC(=N)c3cn(C)cn3)cc2OC(C)C)o1`: the results for the IC50 in the test on Leishmania donovani and in the test on Leishmania amazonensis were 31000 nM and 5000 nM, respectively.

As for `Cc1nc(C(=N)Nc2ccc(-c3ccc(-c4ccc(NC(=N)c5csc(C)n5)cc4OC(C)C)o3)c(OC(C)C)c2)cs1`, the IC50 in the test with Leishmania donovani stood at 1400 nM; in the test on Leishmania amazonensis, 170 nM.

As to `N=C(Nc1ccc(-c2ccc(-c3ccc(NC(=N)c4ccccn4)nc3)o2)cn1)c1ccccn1`, the IC50 is greater than 50000 nM in the test on Leishmania donovani and greater than 10000 nM with Leishmania amazonensis.

`N=C(Nc1ccc(-c2ccc(-c3ccc(NC(=N)c4ccccn4)cc3OC3CCCC3)o2)c(OC2CCCC2)c1)c1ccccn1`: the IC50 was found to be 1400 nM with Leishmania donovani and 170 nM in the test with Leishmania amazonensis.

As to `N=C(Nc1ccc(-c2ccc(-c3ccc(NC(=N)c4ncccn4)cc3OC3CCCC3)o2)c(OC2CCCC2)c1)c1ncccn1`, the results for the IC50 in the test with Leishmania donovani and in the test with Leishmania amazonensis were 1500 nM and 210 nM, respectively.

Take `CC(C)Oc1cc(NC(=N)c2cnccn2)ccc1-c1ccc(-c2ccc(NC(=N)c3cnccn3)cc2OC(C)C)o1`: the IC50 came out at 20000 nM in the test with Leishmania donovani and 3700 nM in the test with Leishmania amazonensis.

For `CC(C)Oc1cc(NC(=N)c2ccc[nH]2)ccc1-c1ccc(-c2ccc(NC(=N)c3ccc[nH]3)cc2OC(C)C)o1`, the IC50 with Leishmania donovani is 16000 nM; with Leishmania amazonensis, 900 nM.

As for `N=C(Nc1cnc(-c2ccc(-c3cnc(NC(=N)c4ccccn4)cn3)o2)cn1)c1ccccn1`, the IC50 in the test on Leishmania donovani was greater than 100000 nM; in the test on Leishmania amazonensis, greater than 10000 nM.

`N=C(Nc1ncc(-c2ccc(-c3cnc(NC(=N)c4ccccn4)nc3)o2)cn1)c1ccccn1`: the IC50 with Leishmania donovani is greater than 100000 nM; in the test with Leishmania amazonensis, greater than 10000 nM.

Turning to `N=C(Nc1ccc(-c2ccc(-c3ccc(NC(=N)c4cnccn4)cc3)o2)cc1)c1cnccn1`, the IC50 with Leishmania donovani was greater than 100000 nM; in the test with Leishmania amazonensis, greater than 10000 nM.

Regarding `N=C(Nc1ccc(-c2ccc(-c3ccc(NC(=N)c4ccccn4)cc3OCC(F)(F)F)o2)c(OCC(F)(F)F)c1)c1ccccn1`, the IC50 came to 1100 nM in the test with Leishmania donovani and 250 nM with Leishmania amazonensis.

As to `CC(C)Oc1cc(NC(=N)c2ccc(F)cn2)ccc1-c1ccc(-c2ccc(NC(=N)c3ccc(F)cn3)cc2OC(C)C)o1`, the IC50 amounted to 2500 nM in the test on Leishmania donovani and 590 nM in the test on Leishmania amazonensis.

With `CC(C)Oc1cc(NC(=N)c2ccccn2)ccc1-c1ccc(-c2ccc(NC(=N)c3ccccn3)cc2OC(C)C)s1`, the IC50 was 680 nM with Leishmania donovani and 45 nM in the test on Leishmania amazonensis.

On to `COc1ccc(C(=N)Nc2ccc(-c3ccc(-c4ccc(NC(=N)c5ccc(OC)cn5)cc4OC(C)C)o3)c(OC(C)C)c2)nc1`, for which the IC50 was determined as 1000 nM in the test on Leishmania donovani and 130 nM in the test on Leishmania amazonensis.

As for `CC(C)Oc1cc(NC(=N)c2ccc(Br)cn2)ccc1-c1ccc(-c2ccc(NC(=N)c3ccc(Br)cn3)cc2OC(C)C)o1`, the IC50 in the test with Leishmania donovani is 28000 nM; in the test with Leishmania amazonensis it was greater than 10000 nM.

`CC(C)N1CCC(Oc2cc(NC(=N)c3ccccn3)ccc2-c2ccc(-c3ccc(NC(=N)c4ccccn4)cc3OC3CCN(C(C)C)CC3)o2)CC1`: the IC50 is 28000 nM with Leishmania donovani and 2100 nM in the test with Leishmania amazonensis.

For `N=C(Nc1ccc(-c2ccc(-c3ccc(NC(=N)c4ccc(Cl)cn4)cc3OC3CCCC3)o2)c(OC2CCCC2)c1)c1ccc(Cl)cn1`, the figures for the IC50 in the test on Leishmania donovani and in the test on Leishmania amazonensis were greater than 100000 nM and greater than 10000 nM, respectively.

Regarding `N=C(Nc1ccc(-c2ccc(-c3ccc(NC(=N)c4ccc(Br)cn4)cc3OC3CCCC3)o2)c(OC2CCCC2)c1)c1ccc(Br)cn1`, the IC50 in the test with Leishmania donovani is greater than 100000 nM; in the test on Leishmania amazonensis, greater than 10000 nM.

As to `CC(C)COc1cc(NC(=N)c2ccccn2)ccc1-c1ccc(-c2ccc(NC(=N)c3ccccn3)cc2OCC(C)C)o1`, the figures for the IC50 with Leishmania donovani and in the test with Leishmania amazonensis were 1100 nM and 95 nM, respectively.

For the compound `CC(C)Oc1cc(NC(=N)c2ccc(N3CCCC3)cn2)ccc1-c1ccc(-c2ccc(NC(=N)c3ccc(N4CCCC4)cn3)cc2OC(C)C)o1`, the IC50 in the test with Leishmania donovani was determined as 1900 nM; with Leishmania amazonensis, 270 nM.

For `COc1cccc(C(=N)Nc2ccc(-c3ccc(-c4ccc(NC(=N)c5cccc(OC)n5)cc4OC(C)C)o3)c(OC(C)C)c2)n1`, the IC50 is 4500 nM in the test on Leishmania donovani and 2700 nM in the test with Leishmania amazonensis.

On to `CC(C)COc1cc(NC(=N)c2c[nH]cn2)ccc1-c1ccc(-c2ccc(NC(=N)c3c[nH]cn3)cc2OCC(C)C)o1`, for which the values for the IC50 with Leishmania donovani and in the test on Leishmania amazonensis were 23000 nM and greater than 10000 nM, respectively.

`CC(C)COc1cc(NC(=N)c2ccc(Br)cn2)ccc1-c1ccc(-c2ccc(NC(=N)c3ccc(Br)cn3)cc2OCC(C)C)o1`: the results for the IC50 in the test on Leishmania donovani and in the test with Leishmania amazonensis were greater than 50000 nM and greater than 10000 nM, respectively.

As to `CC(C)COc1cc(NC(=N)c2ncccn2)ccc1-c1ccc(-c2ccc(NC(=N)c3ncccn3)cc2OCC(C)C)o1`, the IC50 in the test with Leishmania donovani amounted to 2400 nM; in the test on Leishmania amazonensis, 490 nM.

`CC(=N)Nc1ccc(-c2ccc(-c3ccc(NC(C)=N)cc3OC3CCCC3)o2)c(OC2CCCC2)c1`: the figures for the IC50 in the test on Leishmania donovani and in the test on Leishmania amazonensis were 41000 nM and 4700 nM, respectively.

As to `CC(C)Oc1cc(NC(=N)c2cccnn2)ccc1-c1ccc(-c2ccc(NC(=N)c3cccnn3)cc2OC(C)C)o1`, the IC50 in the test with Leishmania donovani and with Leishmania amazonensis was 1100 nM in each case.

Take `CC(C)Oc1cc(NC(=N)c2csc(N)n2)ccc1-c1ccc(-c2ccc(NC(=N)c3csc(N)n3)cc2OC(C)C)o1`: the results for the IC50 in the test on Leishmania donovani and in the test on Leishmania amazonensis were 21000 nM and 1700 nM, respectively.

For `CC(=O)Nc1nc(C(=N)Nc2ccc(-c3ccc(-c4ccc(NC(=N)c5csc(NC(C)=O)n5)cc4OC(C)C)o3)c(OC(C)C)c2)cs1`, the IC50 with Leishmania donovani was greater than 100000 nM; with Leishmania amazonensis, 220 nM.

For the compound `CC(C)Oc1cc(NC(=N)c2ccc(N)cn2)ccc1-c1ccc(-c2ccc(NC(=N)c3ccc(N)cn3)cc2OC(C)C)o1`, the results for the IC50 with Leishmania donovani and in the test on Leishmania amazonensis were 820 nM and 640 nM, respectively.

For `CC(=O)N(C)c1nc(C(=N)Nc2ccc(-c3ccc(-c4ccc(NC(=N)c5csc(N(C)C(C)=O)n5)cc4OC(C)C)o3)c(OC(C)C)c2)cs1`, the figures for the IC50 with Leishmania donovani and with Leishmania amazonensis were 3600 nM and 810 nM, respectively.

Regarding `CNc1nc(C(=N)Nc2ccc(-c3ccc(-c4ccc(NC(=N)c5csc(NC)n5)cc4OC(C)C)o3)c(OC(C)C)c2)cs1`, the IC50 in the test with Leishmania donovani was determined as 1300 nM; in the test on Leishmania amazonensis, 300 nM.

As to `CC(C)CCOc1cc(NC(=N)c2ccccn2)ccc1-c1ccc(-c2ccc(NC(=N)c3ccccn3)cc2OCCC(C)C)o1`, the IC50 in the test on Leishmania donovani was 5100 nM; in the test with Leishmania amazonensis it was greater than 10000 nM.

On to `CC(C)(C)CCOc1cc(NC(=N)c2ccccn2)ccc1-c1ccc(-c2ccc(NC(=N)c3ccccn3)cc2OCCC(C)(C)C)o1`, for which the figures for the IC50 in the test with Leishmania donovani and in the test with Leishmania amazonensis were 28000 nM and greater than 10000 nM, respectively.

As for `Cc1cc(NC(=N)c2ccccn2)ccc1-c1ccc(-c2ccc(NC(=N)c3ccccn3)cc2C)o1`, the IC50 in the test with Leishmania donovani was 670 nM; with Leishmania amazonensis it was 290 nM.

As for `N=C(Nc1ccc(-c2cc(-c3ccccc3)c(-c3ccc(NC(=N)c4ccccn4)cc3)o2)cc1)c1ccccn1`, the IC50 turned out to be 1700 nM in the test with Leishmania donovani and 110 nM in the test on Leishmania amazonensis.

For the compound `N=C(Nc1ccc(-c2ccc(-c3ccc(NC(=N)c4ccccn4)cc3Cl)o2)c(Cl)c1)c1ccccn1`, the IC50 in the test on Leishmania donovani was 2000 nM; with Leishmania amazonensis, 560 nM.

For `COc1cc(NC(=N)c2ccccn2)ccc1-c1ccc(-c2ccc(NC(=N)c3ccccn3)cc2OC)o1`, the figures for the IC50 in the test with Leishmania donovani and with Leishmania amazonensis were 530 nM and 370 nM, respectively.

Take `Cc1ccc(C(=N)Nc2ccc(-c3ccc(-c4ccc(NC(=N)c5ccc(C)cn5)cc4C)o3)c(C)c2)nc1`: the IC50 in the test on Leishmania donovani amounted to 840 nM; in the test with Leishmania amazonensis, 160 nM.

On to `N=C(Nc1ccc(-c2ccc(-c3ccc(NC(=N)c4ccccn4)cc3)o2)cc1)c1ccccn1`, for which the IC50 with Leishmania donovani came to 1600 nM; in the test with Leishmania amazonensis it was 530 nM.

The IC50 is the midpoint of a concentration-inhibition curve. A lower IC50 goes with greater potency in that assay.

The record behind these values is ChEMBL document CHEMBL1811805, “Molecular factors governing inhibition of arylimidamides against Leishmania: conservative computational modeling to improve chemotherapies” (Bioorg Med Chem, 2011).
